In ChEMBL document CHEMBL1649560, “Beta-lactamase-mediated beta-lactam resistance in Campylobacter species: prevalence of Cj0299 (bla OXA-61) and evidence for a novel beta-Lactamase in C. jejuni” (2009):
In brackets after ≈: the same amount, converted by molar mass.

Legend:
Assay type in all cases: functional
[1] = tested on: Campylobacter jejuni; test: Antibacterial activity against bla gene-positive and nitrocefin reaction-positive beta-lactamase harboring Campylobacter jejuni isolate P790 by NCCLS agar doubling dilution method in presence of Tazobactam
Method in brief: (§1)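 MICs by agar doubling dilution per the NCCLS (now CLSI) Campylobacter Working Group method. Isolates came from UK chicken flocks (feces, ceca or farm environment), 2000–2006. C. jejuni NCTC 11168 and C. coli NCTC 11366 served as control strains. The ampicillin resistance cutoff was 8 μg/ml; BSAC/CLSI Enterobacteriaceae guidelines were used for other agents.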

[2] = tested on: Campylobacter jejuni; test: Antibacterial activity against bla gene-positive and nitrocefin reaction-positive beta-lactamase harboring Campylobacter jejuni isolate P316 by NCCLS agar doubling dilution method in presence of Tazobactam; method in brief: as §1
[3] = tested on: Campylobacter coli; test: Antibacterial activity against Campylobacter coli by NCCLS agar doubling dilution method
Method in brief: (§2)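 MICs by agar doubling dilution following the NCCLS (CLSI) Campylobacter Working Group procedure, applied to ampicillin- and amoxicillin-resistant isolates from UK chicken flocks (2000–2006). C. jejuni NCTC 11168 and C. coli NCTC 11366 served as control strains. Resistance was called at an ampicillin cutoff of 8 μg/ml. Other agents were judged against Enterobacteriaceae guidelines (BSAC, CLSI).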

[4] = tested on: Campylobacter jejuni; test: Antibacterial activity against bla gene-negative and nitrocefin reaction-negative beta-lactamase harboring Campylobacter jejuni isolate P835 by NCCLS agar doubling dilution method in presence of Tazobactam
Method in brief: (§3)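 MICs of β-lactams by agar doubling dilution following the NCCLS (CLSI) Campylobacter Working Group procedure, with C. jejuni NCTC 11168 and C. coli NCTC 11366 as controls. Isolates were from UK poultry flocks. β-Lactamase status was set by Cj0299 PCR (281-bp amplimer) and by a nitrocefin colour change of sonicated lysate within 5 min, or within 30 min on repeat.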

[5] = tested on: Campylobacter jejuni; test: Antibacterial activity against bla gene-positive and nitrocefin reaction-negative beta-lactamase harboring Campylobacter jejuni isolate P1698 by NCCLS agar doubling dilution method in presence of Tazobactam; method in brief: as §3
[6] = tested on: Campylobacter jejuni; test: Antibacterial activity against bla gene-positive and nitrocefin reaction-positive beta-lactamase harboring Campylobacter jejuni isolate P1730 by NCCLS agar doubling dilution method in presence of Tazobactam; method in brief: as §1
[7] = tested on: Campylobacter jejuni; test: Antibacterial activity against bla gene-positive and nitrocefin reaction-positive beta-lactamase harboring Campylobacter jejuni isolate P1093 by NCCLS agar doubling dilution method in presence of Tazobactam; method in brief: as §3
[8] = tested on: Campylobacter jejuni; test: Antibacterial activity against bla gene-negative and nitrocefin reaction-positive beta-lactamase harboring Campylobacter jejuni isolate P843 by NCCLS agar doubling dilution method in presence of Tazobactam; method in brief: as §3
[9] = tested on: Campylobacter coli; test: Antibacterial activity against Campylobacter coli by NCCLS agar doubling dilution method in presence of Tazobactam; method in brief: as §3
[10] = tested on: Campylobacter jejuni; test: Antibacterial activity against Campylobacter jejuni isolate P270 harboring blaOXA-61::cat gene by NCCLS agar doubling dilution method in presence of Tazobactam
[11] = tested on: Campylobacter coli; test: Antibacterial activity against bla gene-positive and nitrocefin reaction-positive beta-lactamase harboring Campylobacter coli isolate P321 by NCCLS agar doubling dilution method in presence of Tazobactam; method in brief: as §3
[12] = tested on: Campylobacter jejuni; test: Antibacterial activity against bla gene-negative and nitrocefin reaction-negative beta-lactamase harboring Campylobacter jejuni isolate P850 by NCCLS agar doubling dilution method in presence of Tazobactam; method in brief: as §3
[13] = tested on: Campylobacter jejuni; test: Antibacterial activity against bla gene-positive and nitrocefin reaction-positive beta-lactamase harboring Campylobacter jejuni isolate P285 by NCCLS agar doubling dilution method in presence of Tazobactam; method in brief: as §1
[14] = tested on: Campylobacter coli; test: Antibacterial activity against bla gene-positive and nitrocefin reaction-positive beta-lactamase harboring Campylobacter coli isolate P1826 by NCCLS agar doubling dilution method in presence of Tazobactam; method in brief: as §3
[15] = tested on: Campylobacter jejuni; test: Antibacterial activity against bla gene-positive and nitrocefin reaction-positive beta-lactamase harboring Campylobacter jejuni isolate P1618 by NCCLS agar doubling dilution method in presence of Tazobactam; method in brief: as §3
[16] = tested on: Campylobacter coli; test: Antibacterial activity against bla-positive and beta-lactamase-weakly positive Campylobacter coli isolate P1627 by NCCLS agar doubling dilution method in presence of Tazobactam; method in brief: as §1
[17] = tested on: Campylobacter jejuni; test: Antibacterial activity against bla gene-positive and nitrocefin reaction-positive beta-lactamase harboring Campylobacter jejuni isolate P338 by NCCLS agar doubling dilution method in presence of Tazobactam; method in brief: as §1
[18] = tested on: Campylobacter jejuni; test: Antibacterial activity against bla gene-positive and nitrocefin reaction-negative beta-lactamase harboring Campylobacter jejuni isolate NCTC 11168 by NCCLS agar doubling dilution method in presence of Tazobactam; method in brief: as §3
[19] = tested on: Campylobacter jejuni; test: Antibacterial activity against bla gene-positive and nitrocefin reaction-negative beta-lactamase harboring Campylobacter jejuni isolate P1699 by NCCLS agar doubling dilution method in presence of Tazobactam; method in brief: as §3
[20] = tested on: Campylobacter jejuni; test: Antibacterial activity against bla gene-positive and nitrocefin reaction-positive beta-lactamase harboring Campylobacter jejuni isolate P1650 by NCCLS agar doubling dilution method in presence of Tazobactam; method in brief: as §1
[21] = tested on: Campylobacter jejuni; test: Antibacterial activity against Campylobacter jejuni by NCCLS agar doubling dilution method; method in brief: as §2
[22] = tested on: Campylobacter jejuni; test: Antibacterial activity against bla gene-negative and nitrocefin reaction-negative beta-lactamase harboring Campylobacter jejuni isolate P1962 by NCCLS agar doubling dilution method in presence of Tazobactam; method in brief: as §3
[23] = tested on: Campylobacter jejuni; test: Antibacterial activity against Campylobacter jejuni isolate P338 harboring blaOXA-61::cat gene by NCCLS agar doubling dilution method in presence of Tazobactam
Method in brief: (§4)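 Agar doubling dilution MICs (NCCLS/CLSI Campylobacter Working Group method) against Cj0299-inactivated mutants. Mutants were made by transforming the C. jejuni isolate with pCI and selecting on Mueller-Hinton agar with 10 μg/ml chloramphenicol for 3–5 days. Chromosomal insertion was confirmed by PCR with Cj0299 and cat primers.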

[24] = tested on: Campylobacter jejuni; test: Antibacterial activity against Campylobacter jejuni by NCCLS agar doubling dilution method in presence of Tazobactam; method in brief: as §3
[25] = tested on: Campylobacter jejuni; test: Antibacterial activity against Campylobacter jejuni isolate P1093 harboring blaOXA-61::cat gene by NCCLS agar doubling dilution method in presence of Tazobactam; method in brief: as §4
[26] = tested on: Campylobacter jejuni; test: Antibacterial activity against bla gene-negative and nitrocefin reaction-positive beta-lactamase harboring Campylobacter jejuni isolate P854 by NCCLS agar doubling dilution method in presence of Tazobactam; method in brief: as §3
[27] = tested on: Campylobacter jejuni; test: Antibacterial activity against bla gene-positive and nitrocefin reaction-positive beta-lactamase harboring Campylobacter jejuni isolate P286 by NCCLS agar doubling dilution method in presence of Tazobactam; method in brief: as §1

C[C@]1(Cn2ccnn2)[C@H](C(=O)O)N2C(=O)C[C@H]2S1(=O)=O [TAZOBACTAM]
MIC [1]: > 16 µg/mL
MIC [2]: > 16 µg/mL
MIC [3]: 16 µg/mL (≈ 53.3 µM)
MIC50 [3]: 16 µg/mL (≈ 53.3 µM)
MIC90 [3]: 32 µg/mL (≈ 107 µM)
MIC [4]: > 16 µg/mL
MIC [5]: 16 µg/mL
MIC [6]: 16 µg/mL
MIC [7]: 256 µg/mL
MIC [8]: > 16 µg/mL
MIC50 [9]: 16 µg/mL
MIC90 [9]: 32 µg/mL
MIC [10]: 4 µg/mL
MIC [11]: > 16 µg/mL
MIC [12]: > 8 µg/mL
MIC [13]: > 16 µg/mL
MIC [14]: 16 µg/mL
MIC [15]: 32 µg/mL
MIC [16]: 16 µg/mL
MIC [17]: > 16 µg/mL
MIC [18]: 16 µg/mL
MIC [19]: < 8 µg/mL
MIC [20]: 32 µg/mL
MIC50 [21]: 16 µg/mL (≈ 53.3 µM)
MIC90 [21]: 32 µg/mL (≈ 107 µM)
MIC [22]: > 16 µg/mL
MIC [23]: 8 µg/mL
MIC50 [24]: 16 µg/mL
MIC90 [24]: 32 µg/mL
MIC (range minimum) [24]: 1 µg/mL
MIC [25]: 32 µg/mL
MIC [26]: > 8 µg/mL
MIC [27]: > 16 µg/mL
